Laboratory results: ChEMBL document CHEMBL1140207, “A small molecule inhibitor, 1,2,4,5-benzenetetraamine tetrahydrochloride, targeting the y397 site of focal adhesion kinase decreases tumor growth” (J Med Chem, 2008)
The source made the active and inactive calls. The rule behind the calls is not given here.

Tests used:
BT-474 [1] = assay: Effect on human BT474 cell survival assessed as cell detachment at 50 uM after 24 hrs by hemocytometer; type: functional
In short: (§1)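 BT474 cells treated at a range of doses; detached cells counted on a hemacytometer; means ± standard errors of three independent experiments, versus untreated cells.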

BT-474 [2] = assay: Induction of apoptosis in human BT474 cells assessed as cleavage of 89 kDa PARP at 1 uM after 24 hrs by Western blotting; type: functional, cell-based
In short: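 BT474 cells treated at various doses; lysates immunoblotted with PARP antibody, scoring cleaved 89 kDa fragment.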

BT-474 [3] = assay: Induction of apoptosis in human BT474 cells at 10 uM after 24 hrs by […] staining; type: functional
In short: (§2)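 BT474 cells treated 24 h at various doses; apoptotic nuclei scored by Hoechst staining; means ± SD of four independent experiments versus untreated cells.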

BT-474 [4] = assay: Inhibition of human BT474 cells adhesion on collagen coated plates at 100 uM after 3 hrs by crystal violet staining
BT-474 [5] = assay: Induction of apoptosis in human BT474 cells assessed as presence of apoptotic nuclei at 20 uM after 24 hrs by […] staining; type: functional, cell-based; in short: as §2
BT-474 [6] = assay: Effect on human BT474 cell survival assessed as cell detachment at 10 uM after 24 hrs by hemocytometer; type: functional; in short: as §1
BT-474 [7] = assay: Induction of apoptosis in human BT474 cells at 20 uM after 24 hrs by […] staining; type: functional; in short: as §2
[8] = target: Focal adhesion kinase 1 (Homo sapiens) (UniProt Q05397); assay: Inhibition of total FAK phosphorylation in human BT474 cells at 100 uM by Western blotting; type: cell-based; details: BT-474, TDE = time-dependent effect
Focal adhesion kinase 1 (Homo sapiens), sequence (Q05397 2-1052 limits assumed): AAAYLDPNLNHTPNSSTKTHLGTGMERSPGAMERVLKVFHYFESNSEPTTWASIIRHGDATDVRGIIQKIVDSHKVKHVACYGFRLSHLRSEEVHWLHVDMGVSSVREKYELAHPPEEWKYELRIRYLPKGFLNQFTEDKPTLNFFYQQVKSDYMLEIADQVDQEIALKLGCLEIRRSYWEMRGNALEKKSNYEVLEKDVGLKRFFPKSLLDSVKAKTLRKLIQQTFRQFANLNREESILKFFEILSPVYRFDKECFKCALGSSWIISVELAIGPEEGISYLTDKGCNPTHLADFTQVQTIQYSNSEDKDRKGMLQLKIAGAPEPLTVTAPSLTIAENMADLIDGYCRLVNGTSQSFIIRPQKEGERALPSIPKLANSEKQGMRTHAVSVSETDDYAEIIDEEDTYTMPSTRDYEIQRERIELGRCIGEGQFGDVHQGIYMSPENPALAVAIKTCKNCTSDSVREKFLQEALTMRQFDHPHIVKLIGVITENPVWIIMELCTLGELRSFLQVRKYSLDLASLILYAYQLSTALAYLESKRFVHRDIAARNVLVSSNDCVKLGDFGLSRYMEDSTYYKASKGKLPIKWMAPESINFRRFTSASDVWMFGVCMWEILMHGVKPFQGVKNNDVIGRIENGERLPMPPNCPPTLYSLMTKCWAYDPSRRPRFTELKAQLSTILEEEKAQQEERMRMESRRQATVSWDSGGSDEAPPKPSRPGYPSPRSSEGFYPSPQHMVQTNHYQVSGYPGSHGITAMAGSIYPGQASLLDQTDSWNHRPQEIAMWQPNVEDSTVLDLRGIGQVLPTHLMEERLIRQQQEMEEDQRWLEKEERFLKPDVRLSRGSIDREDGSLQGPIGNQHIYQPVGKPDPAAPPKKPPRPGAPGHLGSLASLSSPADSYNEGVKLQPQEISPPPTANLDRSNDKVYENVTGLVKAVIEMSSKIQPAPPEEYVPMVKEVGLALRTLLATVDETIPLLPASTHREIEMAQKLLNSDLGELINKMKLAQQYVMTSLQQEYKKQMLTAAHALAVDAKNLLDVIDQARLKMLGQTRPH
In short: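 BT474 lysates immunoprecipitated with FAK antibody, blotted with phosphotyrosine antibody, then stripped and reprobed for FAK.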

[9] = target: Focal adhesion kinase 1 (Homo sapiens) (UniProt Q05397); assay: Inhibition of FAK-Y397 phosphorylation in human BT474 cells at 100 uM by Western blotting; type: cell-based; details: BT-474, TDE = time-dependent effect
In short: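 BT474 cells given 100 μM for 1–24 h; Y397-FAK and total FAK normalized to β-actin by densitometry, expressed relative to untreated; three independent experiments, mean ± SE.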

C8161 = assay: Cytotoxicity against human C8161 cells assessed as decrease in cell viability at 100 uM after 24 hrs by MTT assay; type: functional, cell-based
In short: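 Cells from breast cancer and melanoma lines were exposed to compound for 24 h and viability was read by MTT assay. A reference FAK inhibitor served as the control.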

| Activity [8] | Activity [9] | SMILES | Activity (BT-474 [1]) [%] | Activity (BT-474 [2]) | Activity (BT-474 [3]) [%] | Activity (BT-474 [4]) | Activity (BT-474 [5]) | Activity (BT-474 [6]) [%] | Activity (BT-474 [7]) [%] | Activity (C8161) |
| --- | --- | --- | --- | --- | --- | --- | --- | --- | --- | --- |
| tde | tde | CNC(=O)c1ccccc1Nc1nc(Nc2ccc(N3CCOCC3)cc2OC)ncc1Cl | >80 | Active | 35 | Active | Active | 30 | 69 |  |
|  |  | O=S1(=O)N2CN3CCN(C2)CN1C3 |  |  |  |  |  |  |  | Active |
